According to PMC10937199 (ESMO Open, 2024):

Experiments:
advanced solid tumors [1] = experiment: Best overall response per RECIST version 1.1, Part FE; assay type: in vivo, human
DNA-PK = conditions: previous studies; cited from earlier work
[2] = test system: patients with advanced solid tumors; conditions: Part B, 100-250 mg q.d.
advanced solid tumors [3] = experiment: Best overall response per RECIST version 1.1, Part A; assay type: in vivo, human
[4] = healthy volunteers; cited from earlier work
[5] = Food effect on peposertib pharmacokinetics, Part FE; assay type: in vivo, human; conditions: after a single dose, sampling did not cover tmax
advanced solid tumors [6] = experiment: Best overall response per RECIST version 1.1, Part B; assay type: in vivo, human
[7] = 50-mg film-coated hot melt extrudate tablets; estimated; cited from earlier work
[8] = test system: patients with advanced solid tumors; experiment: Safety; assay type: in vivo, human; conditions: Part FE
advanced solid tumors [9] = experiment: Disease control by baseline PD-L1 and DNA-PK immunohistochemistry; assay type: in vivo, human
In short: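 Immunohistochemistry on pretreatment archival tumor tissue; in Parts A and B, fresh samples were taken when no archival tissue was available. DNA-PK staining was scored as an H-score combining prevalence and staining intensity, then related to disease control.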

For `COc1ccc([C@@H](O)c2cc(-c3ncnc4cc(N5CCOCC5)ccc34)c(F)cc2Cl)nn1` [Peposertib], the “Best overall response of stable disease (SD) or non-CR/non-PD” value (advanced solid tumors [1]; all dose levels) is given as 33.3%, the “Patients with a PR” value (advanced solid tumors [1]; all patients, response at 200 mg b.i.d.) is given as “one of nine” and the DNA-PK inhibition (DNA-PK) is given as “time- and concentration-dependent manner”. For the same molecule, the DLT [2] was “no DLT was reported”, the “Patients with complete response (CR) or partial response (PR)” value (advanced solid tumors [3]) was “no patients” and the “Best overall response of stable disease (SD) or non-CR/non-PD” value (advanced solid tumors [3]; all dose levels) was 17.2%. The Food effect [4] was “only a mild food effect”, the “Effect of food on peposertib Cmax” value [5] was “food delayed peposertib Cmax” and the “Patients with complete response (CR) or partial response (PR)” value (advanced solid tumors [6]) was “no patients”. For the same molecule, the “Best overall response of stable disease (SD) or non-CR/non-PD” value (advanced solid tumors [6]; all dose levels) was 31.6%, the “Increase in bioavailability versus capsules” value [7] was 75% and the “Serious TEAE: sepsis” value ([8]; 100 mg b.i.d.) was 2/4. The IRR ([8]; 100 mg b.i.d., all grade) was 1 (25.0) n (%), the “Immune-related AE” value ([8]; 100 mg b.i.d., all grade) was 0 n (%) and the “Serious TEAE” value ([8]; 100 mg b.i.d., all grade) was 2 (50.0) n (%). For the same molecule, the “Serious TEAE, peposertib related” value ([8]; 100 mg b.i.d., all grade) was 1 (25.0) n (%), the “Serious TEAE, treatment related” value ([8]; 100 mg b.i.d., all grade) was 1 (25.0) n (%) and the TEAE ([8]; 100 mg b.i.d., all grade) was 4 (100.0) n (%). For the same molecule, the “TEAE leading to death” value ([8]; 100 mg b.i.d., all grade) was 1 (25.0) n (%), the “TEAE, peposertib related” value ([8]; 100 mg b.i.d., all grade) was 3 (75.0) n (%) and the “TEAE, treatment related” value ([8]; 100 mg b.i.d., all grade) was 3 (75.0) n (%). For the same molecule, the “Treatment-related AE leading to death” value ([8]; 100 mg b.i.d., all grade) was 0 n (%), the IRR ([8]; 100 mg b.i.d., grade ≥3) was 0 n (%) and the “Immune-related AE” value ([8]; 100 mg b.i.d., grade ≥3) was 0 n (%). For the same molecule, the “Serious TEAE” value ([8]; 100 mg b.i.d., grade ≥3) was 2 (50.0) n (%), the “Serious TEAE, peposertib related” value ([8]; 100 mg b.i.d., grade ≥3) was 1 (25.0) n (%) and the “Serious TEAE, treatment related” value ([8]; 100 mg b.i.d., grade ≥3) was 1 (25.0) n (%). For the same molecule, the TEAE ([8]; 100 mg b.i.d., grade ≥3) was 3 (75.0) n (%), the “TEAE leading to death” value ([8]; 100 mg b.i.d., grade ≥3) was 1 (25.0) n (%) and the “TEAE, peposertib related” value ([8]; 100 mg b.i.d., grade ≥3) was 1 (25.0) n (%). The “TEAE, treatment related” value ([8]; 100 mg b.i.d., grade ≥3) was 1 (25.0) n (%), the “Treatment-related AE leading to death” value ([8]; 100 mg b.i.d., grade ≥3) was 0 n (%) and the IRR ([8]; 200 mg b.i.d., all grade) was 1 (20.0) n (%). The “Immune-related AE” value ([8]; 200 mg b.i.d., all grade) was 2 (40.0) n (%), the “Serious TEAE” value ([8]; 200 mg b.i.d., all grade) was 3 (60.0) n (%) and the “Serious TEAE, peposertib related” value ([8]; 200 mg b.i.d., all grade) was 1 (20.0) n (%). For the same molecule, the “Serious TEAE, treatment related” value ([8]; 200 mg b.i.d., all grade) was 2 (40.0) n (%), the TEAE ([8]; 200 mg b.i.d., all grade) was 5 (100.0) n (%) and the “TEAE leading to death” value ([8]; 200 mg b.i.d., all grade) was 1 (20.0) n (%). The “TEAE, peposertib related” value ([8]; 200 mg b.i.d., all grade) was 5 (100.0) n (%), the “TEAE, treatment related” value ([8]; 200 mg b.i.d., all grade) was 5 (100.0) n (%) and the “Treatment-related AE leading to death” value ([8]; 200 mg b.i.d., all grade) was 0 n (%). The IRR ([8]; 200 mg b.i.d., grade ≥3) was 1 (20.0) n (%), the “Immune-related AE” value ([8]; 200 mg b.i.d., grade ≥3) was 2 (40.0) n (%) and the “Serious TEAE” value ([8]; 200 mg b.i.d., grade ≥3) was 3 (60.0) n (%). For the same molecule, the “Serious TEAE, peposertib related” value ([8]; 200 mg b.i.d., grade ≥3) was 1 (20.0) n (%), the “Serious TEAE, treatment related” value ([8]; 200 mg b.i.d., grade ≥3) was 2 (40.0) n (%) and the TEAE ([8]; 200 mg b.i.d., grade ≥3) was 4 (80.0) n (%). For the same molecule, the “TEAE leading to death” value ([8]; 200 mg b.i.d., grade ≥3) was 1 (20.0) n (%), the “TEAE, peposertib related” value ([8]; 200 mg b.i.d., grade ≥3) was 3 (60.0) n (%) and the “TEAE, treatment related” value ([8]; 200 mg b.i.d., grade ≥3) was 4 (80.0) n (%). The “Treatment-related AE leading to death” value ([8]; 200 mg b.i.d., grade ≥3) was 0 n (%), the “Discontinuation of all study treatments due to AEs” value ([8]; all dose levels) was 4 (44.4%) and the “Peposertib-related TEAE: diarrhea” value ([8]; all dose levels) was 4 (44.4%). The “Peposertib-related TEAE: fatigue” value ([8]; all dose levels) was 5 (55.6%), the “Patients with SD among PD-L1+ tumors” value (advanced solid tumors [9]; Part A) was “two of seven” and the “Patients with SD among PD-L1− tumors” value (advanced solid tumors [9]; Part A) was “two of 17”. For the same molecule, the “Patients with SD among PD-L1+ tumors” value (advanced solid tumors [9]; Part B) was “two of seven”, the “Patients with SD among PD-L1− tumors” value (advanced solid tumors [9]; Part B) was “three of nine” and the “Association between DNA-PK H-score and disease control” value (advanced solid tumors [9]; Parts A, B and FE) was “No association”.
